Data set [1] in a line: Inhibition of cytosolic phospholipase A2alpha by GLU micelle assay. In outline:
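Micellar assay with 7-hydroxycoumarinyl-γ-linolenate (GLU) substrate, presenting inhibitor and substrate to the enzyme in high-lipid micelles. Each run gives the mean of duplicate assays, and values come from at least two runs.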

For a further data set, the system named is Blood. In words: Inhibition of TXB2 production in Sprague-Dawley rat whole blood. The class given is functional, tissue-based. In outline:
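Rat whole blood stimulated with calcium ionophore A23187 at 5 µM, with thromboxane B2 measured. Each run gives the mean of triplicate assays, and values come from at least two runs.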

The nature of data set [2]: Plasma clearance in Sprague-Dawley rat at 2 mg/kg, iv. Details: dose 2 mg/kg, route intravenous. The class given is ADME, organism-based.
Data set [3] concerns MC9. Nature of the data set: Inhibition of leukotrienes production in mouse MC9 cells. The class given is functional, cell-based. Summed up: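 Murine MC-9 mast cells stimulated through the IgE receptor to release arachidonic acid. Leukotriene production (5-LO pathway) was quantified.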
Data set [4] concerns MC9. Nature of the data set: Inhibition of LTB4 production in mouse MC9 cells. The class given is functional, cell-based.
Data set [5] is described as follows: Plasma concentration in adjuvant-induced arthritis Lewis rat model at 5 mg/kg, po after 4 hrs. The class given is ADME, organism-based. Set-up: dose 5 mg/kg, route oral.
In data set [6] the test system is MC9. Nature of the data set: Inhibition of PGF2alpha production in mouse MC9 cells. The class given is functional, cell-based.
The test system of data set [7] is Rattus norvegicus. Nature of the data set: Reduction in synovitis damage in Freund's adjuvant-induced arthritis Lewis rat model at 5 mg/kg, po for 11 days. The class given is functional, organism-based. Details: dose 5 mg/kg. In outline:
(§1)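 Arthritis was induced in Lewis rats by intradermal complete Freund's adjuvant at the base of the tail. Oral treatment began on day 8, when mean clinical joint scores were 12, and continued for 11 days. Tarsal joints were taken at necropsy and lesions were scored histologically in blinded fashion.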

Data set [8] deals with MC9. Nature of the data set: Inhibition of PGF2apha production in arachidonic acid-stimulated mouse MC9 cells. The class given is functional, cell-based.
Data set [9] deals with Rattus norvegicus. Nature of the data set: Inhibition of PGE2 production in carrageenan-stimulated rat air pouch model at 2 mg/kg, ip after 6 hrs. The class given is functional. The conditions noted are these: route intraperitoneal. In outline:
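Rats given an intraperitoneal dose. Carrageenan was injected into a preformed air pouch, contents were collected 6 h later, and PGE2 was quantified.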

Data set [10] can be described thus: Plasma concentration in adjuvant-induced arthritis Lewis rat model at 5 mg/kg, po after 16 hrs. The class given is ADME, organism-based. Details: dose 5 mg/kg, route oral.
Data set [11] concerns Rattus norvegicus. Nature of the data set: Reduction in cartilage damage in Freund's adjuvant-induced arthritis Lewis rat model at 5 mg/kg, po for 11 days. The class given is functional, organism-based. Set-up: dose 5 mg/kg. Summed up: as §1
Data set [12] concerns Rattus norvegicus. Nature of the data set: Inhibition of carrageenan-induced paw edema in Sprague-Dawley rat administered 2 hrs before carrageenan challenge at 25 mg/kg, po. The class given is functional.
The test system of data set [13] is Rattus norvegicus. In words: Inhibition of carrageenan-induced paw edema in Sprague-Dawley rat administered 2 hrs before carrageenan challenge at 10 mg/kg, po. The conditions noted are these: read-out: INH.

The structures appear in SMILES notation. Activity calls are given as the source filed them. The rule behind the calls is not given here. Bounds are passed on as bounds.

Turning to `O=C(O)c1ccc(OCCc2c(CCNS(=O)(=O)Cc3cccnc3)n(C(c3ccccc3)c3ccccc3)c3ccc(Cl)cc23)cc1`, the results for the IC50 (in [1]; with Blood) were 220 nM and 360 nM, respectively.
As for `O=C(O)c1ccc(S(=O)(=O)CCc2c(CCNS(=O)(=O)Cc3ccc(Cl)c(Cl)c3)n(C(c3ccccc3)c3ccccc3)c3ccc(Cl)cc23)cc1`, in data set [2], the clearance came out at 19 mL/min/kg. Moreover, the IC50 in [1] is 20 nM; with Blood it was 150 nM.
Regarding `N#Cc1ccc(CS(=O)(=O)NCCc2c(CCOc3ccc(C(=O)O)cc3)c3cc(Cl)ccc3n2C(c2ccccc2)c2ccccc2)cc1`, the 50% inhibitory concentration (IC50) in data set [1] was found to be 260 nM; in the data set with Blood it was 150 nM.
As for `O=C(O)Cc1nc(CCCc2c(CCNS(=O)(=O)Cc3ccccc3)n(C(c3ccccc3)c3ccccc3)c3ccc(Cl)cc23)no1`, in [1], the IC50 is greater than 20000 nM.
`O=C(O)c1ccc(S(=O)(=O)CCc2c(CCNS(=O)(=O)Cc3c(F)cccc3F)n(C(c3ccccc3)c3ccccc3)c3ccc(Cl)cc23)cc1`: the clearance in data set [2] came out at 186 mL/min/kg. In addition, the IC50 in data set [1] is 20 nM; in the data set on Blood, 150 nM.
`O=C(O)c1ccc(OCCc2c(CCNS(=O)(=O)Cc3ccccn3)n(C(c3ccccc3)c3ccccc3)c3ccc(Cl)cc23)cc1`: the results for the IC50 (in data set [1]; in the data set on Blood) were 400 nM and 350 nM, respectively.
The like results for `O=C(O)c1ccc(CCCc2c(CCNS(=O)(=O)Cc3c(F)cccc3F)n(C(c3ccccc3)c3ccccc3)c3ccc(Cl)cc23)cc1` were, in that order, 60 nM and 360 nM.
For `O=C(O)c1ccc(OCCc2c(CCNS(=O)(=O)Cc3c(F)cccc3F)n(C(c3ccccc3)c3ccccc3)c3ccc(Cl)cc23)cc1`, the clearance in [2] amounted to 32 mL/min/kg. The IC50 is 180 nM in [1] and 80 nM in the data set with Blood.
Consider `O=C(O)c1ccc(Cc2c(CCNS(=O)(=O)Cc3ccccc3)n(C(c3ccccc3)c3ccccc3)c3ccc(Cl)cc23)cc1`, for which the results for the IC50 (in data set [1]; in the data set on Blood) were 33000 nM and greater than 10000 nM, respectively.
In [2], `O=C(O)CCc1ccc(S(=O)(=O)CCc2c(CCNS(=O)(=O)Cc3ccccc3)n(C(c3ccccc3)c3ccccc3)c3ccc(Cl)cc23)cc1` returned a clearance of 150 mL/min/kg. For the same compound, the IC50 in [1] was 30 nM; in the data set on Blood, 20 nM.
`O=C(O)c1ccc(OCCc2c(CCNS(=O)(=O)Cc3cccc([N+](=O)[O-])c3)n(C(c3ccccc3)c3ccccc3)c3ccc(Cl)cc23)cc1`: the values for the half-inhibitory concentration (IC50) (in data set [1]; in the data set with Blood) were 110 nM and 70 nM, respectively.
On the same counts, the results for `O=C(O)c1ccc(OCCc2c(CCNS(=O)(=O)Cc3ccccc3Cl)n(C(c3ccccc3)c3ccccc3)c3ccc(Cl)cc23)cc1` are 50 nM and 50 nM.
`O=C(O)CCc1ccc(S(=O)(=O)CCc2c(CCNS(=O)(=O)Cc3ccc(Cl)c(Cl)c3)n(C(c3ccccc3)c3ccccc3)c3ccc(Cl)cc23)cc1` came in with a clearance in data set [2] of 10 mL/min/kg. The IC50 (in data set [1]; in the data set with Blood) was 40 nM in each case.
Take `O=C(O)c1ccc(CCCc2c(CCNS(=O)(=O)Cc3ccccc3)n(C(c3ccccc3)c3ccccc3)c3ccc(Cl)cc23)cc1`: the IC50 (in [1]; with Blood) was 70 nM throughout.
`O=C(O)CCc1ccc(S(=O)(=O)CCc2c(CCNS(=O)(=O)Cc3ccccc3Cl)n(C(c3ccccc3)c3ccccc3)c3ccc(Cl)cc23)cc1` returned a clearance in [2] of 63 mL/min/kg. Further, the IC50 in data set [1] was determined as 10 nM; in the data set with Blood, 20 nM.
On the same counts, the results for `O=C(O)c1ccc(CCCc2c(CCNS(=O)(=O)Cc3ccccc3Cl)n(C(c3ccccc3)c3ccccc3)c3ccc(Cl)cc23)cc1` are 7 mL/min/kg, 20 nM and 30 nM.
On to `N#Cc1ccccc1CS(=O)(=O)NCCc1c(CCOc2ccc(C(=O)O)cc2)c2cc(Cl)ccc2n1C(c1ccccc1)c1ccccc1`, for which the IC50 amounted to 60 nM in [1] and 70 nM with Blood.
The like results for `O=C(O)CCc1ccc(Cc2c(CCNS(=O)(=O)Cc3ccccc3)n(C(c3ccccc3)c3ccccc3)c3ccc(Cl)cc23)cc1` were, in that order, 2000 nM and 900 nM.
On the same counts, the results for `O=C(O)CCc1ccc(S(=O)(=O)CCc2c(CCNS(=O)(=O)Cc3c(F)cccc3F)n(C(c3ccccc3)c3ccccc3)c3ccc(Cl)cc23)cc1` are 70 nM and 20 nM.
For the compound `CC(c1cc2ccccc2s1)N(O)C(N)=O` (configuration not stated) [ZILEUTON], in the data set with MC9 [3], the outcome was Active. The compound further had an IC50 in the data set on MC9 [4] of 550 nM.
For the compound `Cc1ccccc1CS(=O)(=O)NCCc1c(CCOc2ccc(C(=O)O)cc2)c2cc(Cl)ccc2n1C(c1ccccc1)c1ccccc1`, the IC50 in [1] was 60 nM; in the data set on Blood, 30 nM.
`Cc1ccc(-c2cc(C(F)(F)F)nn2-c2ccc(S(N)(=O)=O)cc2)cc1` [CELECOXIB]: in data set [5], the concentration at 4 h was determined as 1130 ng/mL. The IC50 was 400 nM with MC9 [6] and 300 nM in the data set with MC9 [8]. The outcome in the data set on Rattus norvegicus [7] and in the data set on Rattus norvegicus [11] was Active. The inhibition in vivo at 2 mg/kg in the data set with Rattus norvegicus [9] was determined as 90%. In addition, the concentration at 16 h in [10] came to 129 ng/mL. Besides, in the data set on Rattus norvegicus [12], the inhibition in vivo at 25 mg/kg was 37%.
As for `O=C(O)COc1ccc(Cc2c(CCNS(=O)(=O)Cc3ccccc3)n(C(c3ccccc3)c3ccccc3)c3ccc(Cl)cc23)cc1`, the IC50 in [1] was 7000 nM; in the data set with Blood, greater than 10000 nM.
The like results for `O=C(O)c1ccc(OCCc2c(CCNS(=O)(=O)Cc3ccc([N+](=O)[O-])cc3)n(C(c3ccccc3)c3ccccc3)c3ccc(Cl)cc23)cc1` were, in that order, 160 nM and 90 nM.
In turn, `Cc1ccccc1CS(=O)(=O)NCCc1c(CCCc2ccc(C(=O)O)cc2)c2cc(Cl)ccc2n1C(c1ccccc1)c1ccccc1` showed a clearance in data set [2] of 6 mL/min/kg. Also, the IC50 in [1] worked out at 30 nM; in the data set with Blood, 20 nM.
`Cc1cccc(C)c1CS(=O)(=O)NCCc1c(CCOc2ccc(C(=O)O)cc2)c2cc(Cl)ccc2n1C(c1ccccc1)c1ccccc1`: the clearance in [2] is 13 mL/min/kg. Further, the IC50 (in [1]; in the data set with Blood) was 30 nM in each case.
As to `COc1ccc2cc([C@H](C)C(=O)O)ccc2c1` [NAPROXEN], the IC50 with MC9 [6] is 200 nM; in the data set with MC9 [8], 330 nM. Moreover, in the data set on Rattus norvegicus [13], the inhibition in vivo at 10 mg/kg was 50%.
Take `O=C(O)c1ccc(OCCc2c(CCNS(=O)(=O)Cc3ccncc3)n(C(c3ccccc3)c3ccccc3)c3ccc(Cl)cc23)cc1`: the IC50 in data set [1] turned out to be 180 nM; in the data set with Blood it was 340 nM.
The like results for `O=C(O)CCc1ccc(OCCc2c(CCNS(=O)(=O)Cc3ccccc3)n(C(c3ccccc3)c3ccccc3)c3ccc(Cl)cc23)cc1` were, in that order, 190 nM and 70 nM.
`O=C(O)c1ccc(OCCc2c(CCNS(=O)(=O)Cc3ccc4ccccc4c3)n(C(c3ccccc3)c3ccccc3)c3ccc(Cl)cc23)cc1`: the IC50 in [1] stood at 230 nM; with Blood it was 140 nM.
The like results for `O=C(O)c1ccc(NCCc2c(CCNS(=O)(=O)Cc3ccccc3)n(C(c3ccccc3)c3ccccc3)c3ccc(Cl)cc23)cc1` were, in that order, 680 nM and 400 nM.
On the same counts, the results for `O=C(O)c1ccc(S(=O)(=O)CCc2c(CCNS(=O)(=O)Cc3ccccc3Cl)n(C(c3ccccc3)c3ccccc3)c3ccc(Cl)cc23)cc1` are 10 nM and 60 nM.
The like results for `CN(CCc1c(CCNS(=O)(=O)Cc2ccccc2)n(C(c2ccccc2)c2ccccc2)c2ccc(Cl)cc12)c1ccc(C(=O)O)cc1` were, in that order, 4300 nM and 1800 nM.
`Cc1cccc(C)c1CS(=O)(=O)NCCc1c(CCS(=O)(=O)c2ccc(C(=O)O)cc2)c2cc(Cl)ccc2n1C(c1ccccc1)c1ccccc1` returned a clearance in data set [2] of 25 mL/min/kg. Besides, the values for the IC50 (in data set [1]; in the data set on Blood) were 4 nM and 70 nM, respectively.
For `N#Cc1cccc(CS(=O)(=O)NCCc2c(CCOc3ccc(C(=O)O)cc3)c3cc(Cl)ccc3n2C(c2ccccc2)c2ccccc2)c1`, the half-inhibitory concentration (IC50) in data set [1] is 300 nM; in the data set with Blood it was 160 nM.
Consider `O=C(O)c1ccc(OCCc2c(CCNS(=O)(=O)Cc3ccccc3)n(C(c3ccccc3)c3ccccc3)c3ccc(Cl)cc23)cc1`, for which the IC50 in [1] was found to be 110 nM.
On to `O=C(O)c1ccc(OCCc2c(CCNS(=O)(=O)Cc3ccccc3[N+](=O)[O-])n(C(c3ccccc3)c3ccccc3)c3ccc(Cl)cc23)cc1`, for which the IC50 in data set [1] was determined as 85 nM; in the data set on Blood, 30 nM.
Regarding `O=C(O)c1ccc(S(=O)(=O)CCc2c(CCNS(=O)(=O)Cc3ccccc3)n(C(c3ccccc3)c3ccccc3)c3ccc(Cl)cc23)cc1`, in [2], the clearance was found to be 54 mL/min/kg. Further, the IC50 is 20 nM in data set [1] and 80 nM in the data set on Blood.

The values are drawn from ChEMBL document CHEMBL1150415 (J Med Chem, 2008).
